In PubChem BioAssay AID623937 (The Scripps Research Institute Molecular Screening Center, 2012):
Several values for one entry are separate records, joined by “and”; a condition that tells them apart may be missing. Equal values may be shown once. Activity calls are given as the source filed them.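 Rule for the calls: active = Chi band cutting by RecBCD reduced more than twofold versus the solvent-only control; inactive = reduction of twofold or less versus solvent-only control.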

biological target: RecBCD enzyme subunit RecC (Escherichia coli (strain K12)) + RecBCD enzyme subunit RecB (Escherichia coli (strain K12)) (UniProt P07648+P08394); test: inhibition of Chi-specific DNA cleavage by RecBCD – biochemical, radioactive gel readout, single concentration, counter-screen for AddAB inhibitor project, late-stage follow-up (AID 623937); conditions: purified RecBCD, 32P DNA gel autoradiography, at 50 µM
Sequence (P07648 whole entry, looked up, the tested form may be a part): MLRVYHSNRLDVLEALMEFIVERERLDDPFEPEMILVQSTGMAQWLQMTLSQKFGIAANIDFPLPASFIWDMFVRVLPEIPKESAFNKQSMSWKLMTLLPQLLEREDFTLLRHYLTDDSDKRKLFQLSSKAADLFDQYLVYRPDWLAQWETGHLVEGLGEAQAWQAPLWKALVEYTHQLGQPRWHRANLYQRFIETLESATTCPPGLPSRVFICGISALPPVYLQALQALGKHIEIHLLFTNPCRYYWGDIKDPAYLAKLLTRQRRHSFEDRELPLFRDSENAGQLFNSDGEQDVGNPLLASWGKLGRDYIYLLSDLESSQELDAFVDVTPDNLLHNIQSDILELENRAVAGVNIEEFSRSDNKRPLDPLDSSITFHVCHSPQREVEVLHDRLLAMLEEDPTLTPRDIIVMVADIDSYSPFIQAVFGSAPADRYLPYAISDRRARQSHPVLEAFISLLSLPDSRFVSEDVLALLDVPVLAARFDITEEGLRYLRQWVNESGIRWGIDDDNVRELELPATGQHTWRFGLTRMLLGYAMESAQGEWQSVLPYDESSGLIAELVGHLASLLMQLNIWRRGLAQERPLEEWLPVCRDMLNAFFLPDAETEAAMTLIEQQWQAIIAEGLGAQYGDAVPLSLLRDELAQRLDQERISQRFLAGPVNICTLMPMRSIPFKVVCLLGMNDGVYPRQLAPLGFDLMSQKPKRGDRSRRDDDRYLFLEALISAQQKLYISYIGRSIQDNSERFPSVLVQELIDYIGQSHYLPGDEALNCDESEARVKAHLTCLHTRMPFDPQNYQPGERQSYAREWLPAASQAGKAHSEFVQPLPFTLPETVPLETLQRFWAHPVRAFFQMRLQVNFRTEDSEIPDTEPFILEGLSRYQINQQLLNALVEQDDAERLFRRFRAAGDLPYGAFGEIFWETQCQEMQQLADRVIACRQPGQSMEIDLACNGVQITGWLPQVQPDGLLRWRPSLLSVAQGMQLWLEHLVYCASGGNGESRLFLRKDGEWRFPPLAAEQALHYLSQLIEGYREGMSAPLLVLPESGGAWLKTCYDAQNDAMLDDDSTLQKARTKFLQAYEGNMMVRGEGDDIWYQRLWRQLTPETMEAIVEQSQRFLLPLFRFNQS
Sequence (P08394 whole entry, looked up, the tested form may be a part): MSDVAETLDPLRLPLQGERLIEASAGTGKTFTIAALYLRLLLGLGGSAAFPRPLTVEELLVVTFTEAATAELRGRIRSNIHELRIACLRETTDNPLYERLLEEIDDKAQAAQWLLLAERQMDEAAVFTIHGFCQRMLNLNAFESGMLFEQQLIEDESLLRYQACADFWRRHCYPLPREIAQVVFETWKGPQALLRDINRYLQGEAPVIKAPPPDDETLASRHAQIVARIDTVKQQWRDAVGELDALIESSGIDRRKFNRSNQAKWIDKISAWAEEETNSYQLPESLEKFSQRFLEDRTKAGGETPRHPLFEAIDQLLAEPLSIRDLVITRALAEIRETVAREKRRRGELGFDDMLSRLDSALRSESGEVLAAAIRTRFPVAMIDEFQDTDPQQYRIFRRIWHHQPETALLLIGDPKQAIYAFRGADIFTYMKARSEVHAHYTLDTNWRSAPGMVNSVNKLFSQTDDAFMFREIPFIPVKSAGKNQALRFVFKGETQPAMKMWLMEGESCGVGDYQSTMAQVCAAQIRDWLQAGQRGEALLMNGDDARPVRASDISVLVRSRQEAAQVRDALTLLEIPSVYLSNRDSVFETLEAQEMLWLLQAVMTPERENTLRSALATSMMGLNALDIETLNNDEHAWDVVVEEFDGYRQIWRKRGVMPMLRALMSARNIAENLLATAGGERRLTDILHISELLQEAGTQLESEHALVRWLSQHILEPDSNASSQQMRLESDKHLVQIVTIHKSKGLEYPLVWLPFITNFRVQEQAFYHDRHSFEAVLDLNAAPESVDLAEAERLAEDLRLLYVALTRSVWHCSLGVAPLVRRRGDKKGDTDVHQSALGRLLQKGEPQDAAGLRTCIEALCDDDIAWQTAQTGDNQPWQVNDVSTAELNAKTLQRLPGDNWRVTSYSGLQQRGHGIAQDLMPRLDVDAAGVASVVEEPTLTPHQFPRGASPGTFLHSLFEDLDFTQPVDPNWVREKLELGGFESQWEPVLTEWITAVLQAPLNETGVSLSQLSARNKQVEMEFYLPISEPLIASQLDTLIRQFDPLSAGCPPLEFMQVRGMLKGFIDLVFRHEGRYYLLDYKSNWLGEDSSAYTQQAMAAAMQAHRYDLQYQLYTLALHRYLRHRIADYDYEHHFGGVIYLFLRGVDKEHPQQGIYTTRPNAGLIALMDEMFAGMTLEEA
In short: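 Test system: Purified E. coli RecBCD helicase-nuclease enzyme | Amount: RecBCD enzyme at 0.15 nM | Read-out: Loss of 1.46 kb Chi-cut fragment relative to DMSO | Timing: Enzyme reaction for 1 min at 37 °C | Technique: Agarose gel separation of labeled DNA products | Medium: 5 mM ATP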

Compound	fold reduction of Chi cutting
Cc1ccc(C(=O)Nc2sc3c(c2C#N)CCC3)o1	< 2 (inactive)
N#Cc1c(NC(=O)c2ccco2)sc2c1CCC2	< 2 (inactive)
C=CCNC(=S)N1CCN(c2ncc3c(=O)c(C(=O)O)cn(CC)c3n2)CC1	< 2 (inactive)
N#Cc1c(NC(=O)c2ccc([N+](=O)[O-])o2)sc2c1CCCC2	< 2 (inactive)
CC1(C)Cc2c(sc(NC(=O)c3ccco3)c2C#N)CO1	< 2 (inactive)
NC(=O)c1ccsc1NC(=O)COC(=O)c1ccc([N+](=O)[O-])o1	< 2 (inactive)
CCn1cc(C(=O)O)c(=O)c2cnc(N3CCN(C(=S)Nc4ccc5c(c4)OCO5)CC3)nc21	< 2 (inactive)
Cc1cccnc1NC(=O)c1ccc([N+](=O)[O-])o1	< 2 (inactive)
CC1CCc2c(sc(NC(=O)c3ccc([N+](=O)[O-])o3)c2C#N)C1 (stereo not drawn)	< 2 (inactive)
N#Cc1c(NC(=O)c2cccc(F)c2)sc2c1CCCC2	> 2
CCn1cc(C(=O)O)c(=O)c2cnc(N3CCN(C(=S)Nc4ccccc4Cl)CC3)nc21	> 2
CCn1cc(C(=O)O)c(=O)c2cnc(N3CCN(C(=S)Nc4cccc(C(F)(F)F)c4)CC3)nc21	< 2 (inactive)
CCn1cc(C(=O)O)c(=O)c2cnc(N3CCN(C(=S)Nc4ccc5c(c4)OCCO5)CC3)nc21	> 2
CCn1cc(C(=O)O)c(=O)c2cnc(N3CCN(C(=S)Nc4ccc(Cl)cc4)CC3)nc21	< 2 (inactive)
O=C(NCc1cccnc1)c1ccc([N+](=O)[O-])o1	< 2 (inactive)
CCn1cc(C(=O)O)c(=O)c2cnc(N3CCNCC3)nc21	< 2 (inactive)
O=C(Nc1ccc(N2CCOCC2)cc1)c1ccc([N+](=O)[O-])o1	< 2 (inactive)
CCn1cc(C(=O)O)c(=O)c2cnc(N3CCN(C(=S)NC)CC3)nc21	< 2 (inactive)
CC1CCc2c(sc(NC(=O)c3ccc([N+](=O)[O-])o3)c2N)C1 (stereo not drawn)	> 2
N#Cc1c(NC(=O)c2ccc(-c3ccccc3[N+](=O)[O-])o2)sc2c1CCCC2	< 2 (inactive)
CCn1cc(C(=O)O)c(=O)c2cnc(N3CCN(C(=S)Nc4ccccc4)CC3)nc21	> 2
CCn1cc(C(=O)O)c(=O)c2cnc(N3CCN(C(=S)Nc4ccc(F)cc4)CC3)nc21	> 2
O=C(OCC(=O)c1cccs1)c1ccc([N+](=O)[O-])o1	< 2 (inactive)
N#Cc1c(NC(=O)c2ccccc2C(=O)O)sc2c1CCCC2	> 2

Compound	fold reduction of Chi cutting
CCn1cc(C(=O)O)c(=O)c2cnc(N3CCN(C(=S)NC(=O)c4ccco4)CC3)nc21	< 2 (inactive)
Cc1ccc(C(=O)Nc2sc3c(c2C#N)CCCCC3)o1	< 2 (inactive)
CCn1cc(C(=O)O)c(=O)c2cnc(N3CCN(C(=S)NC(=O)c4cccc(C)c4)CC3)nc21	> 2
N#Cc1c(NC(=O)c2ccc([N+](=O)[O-])o2)sc2c1CCC2	> 2
Cc1sc(NC(=O)c2ccc(Br)o2)c(C#N)c1C	< 2 (inactive)
CCn1cc(C(=O)O)c(=O)c2cnc(N3CCN(C(=S)NC(=O)c4ccccc4Cl)CC3)nc21	< 2 (inactive)
O=C(Nc1cccc(NC(=O)c2ccccc2Cl)c1)c1ccc([N+](=O)[O-])o1	> 2
CCn1cc(C(=O)O)c(=O)c2cnc(N3CCN(C(=S)NC(C)c4ccccc4)CC3)nc21 (stereo not drawn)	< 2 (inactive)
CCn1cc(C(=O)O)c(=O)c2cnc(N3CCN(C(=S)Nc4ccccc4C)CC3)nc21	< 2 (inactive)
CCn1cc(C(=O)O)c(=O)c2cnc(N3CCN(C(=S)NC(=O)c4cccnc4)CC3)nc21	< 2 (inactive)
CCn1cc(C(=O)O)c(=O)c2cnc(N3CCN(C(=S)Nc4ccccc4F)CC3)nc21	< 2 (inactive)
CCn1cc(C(=O)O)c(=O)c2cnc(N3CCN(C(=S)Nc4ccccc4OC)CC3)nc21	< 2 (inactive)
CCn1cc(C(=O)O)c(=O)c2cnc(N3CCN(C(=S)NC4CC5CCC4C5)CC3)nc21 (stereo not drawn)	> 2
Cc1ccc2nc(/C(C#N)=C\c3ccc([N+](=O)[O-])o3)[nH]c2c1	> 2
Nc1c(NC(=O)c2ccc([N+](=O)[O-])o2)sc2c1CCCC2	> 2
CC(=O)Nc1ccc2nc(NC(=O)c3ccc([N+](=O)[O-])o3)sc2c1	< 2 (inactive)
C=CCn1c(Sc2ncc([N+](=O)[O-])s2)n[nH]c1=O	< 2 (inactive)
O=C(Nc1ncccn1)c1ccc([N+](=O)[O-])o1	> 2
N#Cc1c(NC(=O)c2ccccc2)sc2c1CCC2	< 2 (inactive)
N#Cc1c(NC(=O)c2cnccn2)sc2c1CCCC2	< 2 (inactive)
N#Cc1c(NC(=O)C2CC=CCC2C(=O)O)sc2c1CCC2 (stereo not drawn)	< 2 (inactive)
CCn1cc(C(=O)O)c(=O)c2cnc(N3CCN(C(=S)Nc4ccccc4C(F)(F)F)CC3)nc21	> 2 and < 2 (inactive)
CCn1cc(C(=O)O)c(=O)c2cnc(N3CCN(C(=S)NCc4ccccc4)CC3)nc21	< 2 (inactive)
CCn1cc(C(=O)O)c(=O)c2cnc(N3CCN(C(=O)Nc4ccccc4)CC3)nc21	> 2
